Experimental data from ChEMBL document CHEMBL1157618, “Noncovalent tripeptidyl benzyl- and cyclohexyl-amine inhibitors of the cysteine protease caspase-1” (J Med Chem, 2010).
Active and inactive are the calls of the source. The calls are words filed in the database; no cut-off is given here.

Target: T1, Caspase-3 (Homo sapiens) (UniProt P42574)
T1 sequence (whole entry): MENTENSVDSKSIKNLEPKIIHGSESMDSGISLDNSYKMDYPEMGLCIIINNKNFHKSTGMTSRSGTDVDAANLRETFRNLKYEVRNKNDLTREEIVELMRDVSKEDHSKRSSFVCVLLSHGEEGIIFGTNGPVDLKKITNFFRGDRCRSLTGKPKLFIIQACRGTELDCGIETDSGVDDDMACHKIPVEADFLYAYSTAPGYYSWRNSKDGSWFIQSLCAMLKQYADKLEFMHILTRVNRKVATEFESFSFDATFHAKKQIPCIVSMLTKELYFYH
Test: Inhibition of caspase 3

Row | SMILES | Activity
1 | CC(C)[C@H](NC(=O)c1ccc2ccccc2c1)C(=O)N[C@@H](C)C(=O)N[C@H](CNCc1ccccc1O)CC(=O)O | inactive

System: HT-29
Test: Cytotoxicity against human HT-29 cells at <=200 uM after 24 hrs by MTT assay
Format: functional, cell-based
Procedure, shortened: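 HT29 colon cancer cells seeded at 1 × 10⁵ cells/well in RPMI 1640, adhered overnight at 37 °C, then exposed to various compound concentrations (up to 200 μM) for 24 h at 37 °C. MTT ([…] in RPMI 1640) added for 1 h at 37 °C; cells lysed, crystals dissolved in isopropanol, absorbance read at 570 nm.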

Row | SMILES | Activity
2 | CC(C)[C@H](NC(=O)c1ccc2ccccc2c1)C(=O)N[C@@H](C)C(=O)N[C@@H](CC(=O)O)CN(C)Cc1ccccc1 | Not toxic
3 | CC(C)[C@H](NC(=O)c1ccc2ccccc2c1)C(=O)N[C@@H](C)C(=O)N[C@H](CNCc1ccc(C(N)=O)cc1)CC(=O)O | Not toxic
4 | COc1ccccc1CNC[C@H](CC(=O)O)NC(=O)[C@H](C)NC(=O)[C@@H](NC(=O)c1ccc2ccccc2c1)C(C)C | Not toxic
5 | CC(C)[C@H](NC(=O)c1ccc2ccccc2c1)C(=O)N[C@@H](C)C(=O)N[C@H](CNC1CCCCC1)CC(=O)O | Not toxic
6 | CC(C)[C@H](NC(=O)c1ccc2ccccc2c1)C(=O)N[C@@H](C)C(=O)N[C@H](CNCc1ccc(O)cc1)CC(=O)O | Not toxic
7 | CC(C)[C@H](NC(=O)c1ccc2ccccc2c1)C(=O)N[C@@H](C)C(=O)N[C@H](CCCc1ccccc1)CC(=O)O | Not toxic
8 | CC(C)[C@H](NC(=O)c1ccc2ccccc2c1)C(=O)N[C@@H](C)C(=O)N[C@@H](CC(=O)O)CN(C)C1CCCCC1 | Not toxic
9 | CC(C)[C@H](NC(=O)c1ccc2ccccc2c1)C(=O)N[C@@H](C)C(=O)N[C@H](CNCc1ccccc1F)CC(=O)O | Not toxic
10 | CC(C)[C@H](NC(=O)c1ccc2ccccc2c1)C(=O)N[C@@H](C)C(=O)N[C@H](CNCc1ccccc1)CC(=O)O | Not toxic
11 | CC(C)[C@H](NC(=O)c1ccc2ccccc2c1)C(=O)N[C@@H](C)C(=O)N[C@H](CNCc1ccccc1O)CC(=O)O | Not toxic
12 | CC(C)[C@H](NC(=O)c1ccc2ccccc2c1)C(=O)N[C@@H](C)C(=O)N[C@H](CNCc1ccc2c(c1)OCO2)CC(=O)O | Not toxic
